Results on eight compounds are retold here after ChEMBL document CHEMBL4396879, “Conjugation of Short Peptides to Dibenzodiazepinone-Type Muscarinic Acetylcholine Receptor Ligands Determines M2R Selectivity” (J Med Chem, 2019).

What all share (format): cell-based
Assay [1] has as its target Muscarinic acetylcholine receptor M2 and M5 (Homo sapiens) (UniProt P08172+P08912). Briefly: Selectivity ratio of Ki for human muscarinic M5 receptor expressed in CHO-K9 cells to Ki for human muscarinic M2 receptor expressed in CHO-K9 cells. In short, it runs like this:
(§1)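 Ratio of mean Ki values. Each Ki came from an individual [3H]NMS competition experiment at the given CHO-hMxR subtype, converting IC50 to Ki by Cheng-Prusoff before averaging.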

Assay [2] addresses T1, Muscarinic acetylcholine receptor M1 (Homo sapiens, UniProt P11229).
T1 sequence (P11229 whole entry): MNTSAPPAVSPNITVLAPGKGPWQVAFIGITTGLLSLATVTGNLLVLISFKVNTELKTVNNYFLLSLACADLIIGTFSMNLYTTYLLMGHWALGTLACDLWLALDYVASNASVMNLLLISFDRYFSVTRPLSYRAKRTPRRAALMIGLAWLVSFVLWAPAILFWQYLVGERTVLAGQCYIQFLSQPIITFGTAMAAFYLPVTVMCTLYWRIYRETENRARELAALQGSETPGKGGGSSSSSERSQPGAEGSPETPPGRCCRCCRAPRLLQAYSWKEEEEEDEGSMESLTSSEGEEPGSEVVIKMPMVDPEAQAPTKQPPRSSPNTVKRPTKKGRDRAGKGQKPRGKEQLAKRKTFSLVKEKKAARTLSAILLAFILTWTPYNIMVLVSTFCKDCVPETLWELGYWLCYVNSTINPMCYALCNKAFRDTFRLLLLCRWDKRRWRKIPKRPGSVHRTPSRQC
Description: Displacement of [3H]-NMS from human muscarinic M1 receptor expressed in CHO-K9 cells after 3 hrs by microbeta2 scintillation counting method. The essentials: (§2)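 [3H]NMS competition binding on intact CHO-hMxR cells in L15 medium with 1% BSA, 3 h at 22 ± 1 °C with gentle shaking. [3H]NMS was 0.2 nM (M1, M2, M3), 0.1 nM (M4) or 0.3 nM (M5). […] Cells were lysed in urea/acetic acid/Triton and counted by liquid scintillation. Ki from Cheng-Prusoff. Triplicates, ≥3 experiments.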
In general terms: Loss of bound radioactivity is the signal in a displacement assay; it reports binding, not function.

Assay [3] deals with Muscarinic acetylcholine receptor M3 (Homo sapiens, UniProt P20309). Description: Displacement of [3H]-NMS from human muscarinic M3 receptor expressed in CHO-K9 cells after 3 hrs by microbeta2 scintillation counting method. The essentials: as §2
Sequence of Muscarinic acetylcholine receptor M3 (P20309 whole entry): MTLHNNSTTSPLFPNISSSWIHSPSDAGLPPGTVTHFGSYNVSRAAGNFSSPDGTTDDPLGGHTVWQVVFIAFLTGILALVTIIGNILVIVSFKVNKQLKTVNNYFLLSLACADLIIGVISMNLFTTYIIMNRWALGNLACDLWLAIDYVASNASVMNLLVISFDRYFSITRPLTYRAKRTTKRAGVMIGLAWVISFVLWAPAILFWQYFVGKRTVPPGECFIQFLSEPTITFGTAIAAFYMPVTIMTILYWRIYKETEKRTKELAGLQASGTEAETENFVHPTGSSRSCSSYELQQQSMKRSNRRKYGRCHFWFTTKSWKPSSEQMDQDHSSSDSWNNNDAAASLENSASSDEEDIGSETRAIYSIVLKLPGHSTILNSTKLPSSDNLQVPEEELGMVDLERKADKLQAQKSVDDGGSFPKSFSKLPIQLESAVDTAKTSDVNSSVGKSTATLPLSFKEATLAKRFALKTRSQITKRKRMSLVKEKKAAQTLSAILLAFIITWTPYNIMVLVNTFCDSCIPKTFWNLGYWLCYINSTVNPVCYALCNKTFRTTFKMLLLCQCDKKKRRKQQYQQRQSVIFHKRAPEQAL
The target of assay [4] is T2, Muscarinic acetylcholine receptor M5 (Homo sapiens, UniProt P08912).
T2 sequence (P08912 whole entry): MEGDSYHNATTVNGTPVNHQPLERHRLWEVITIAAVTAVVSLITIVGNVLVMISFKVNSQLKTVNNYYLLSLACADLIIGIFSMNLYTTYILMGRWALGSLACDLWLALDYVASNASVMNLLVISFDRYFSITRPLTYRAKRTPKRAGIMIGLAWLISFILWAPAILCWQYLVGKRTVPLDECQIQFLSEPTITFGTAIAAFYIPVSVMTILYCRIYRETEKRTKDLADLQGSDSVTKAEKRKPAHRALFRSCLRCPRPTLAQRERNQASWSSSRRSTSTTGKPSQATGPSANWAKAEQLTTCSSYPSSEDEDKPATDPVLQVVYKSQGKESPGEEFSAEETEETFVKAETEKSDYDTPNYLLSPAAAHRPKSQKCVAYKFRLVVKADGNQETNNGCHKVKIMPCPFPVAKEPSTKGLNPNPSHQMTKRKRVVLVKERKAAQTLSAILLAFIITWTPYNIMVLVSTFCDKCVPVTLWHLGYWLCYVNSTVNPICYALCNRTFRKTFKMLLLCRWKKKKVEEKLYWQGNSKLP
Briefly: Displacement of [3H]-NMS from human muscarinic M5 receptor expressed in CHO-K9 cells after 3 hrs by microbeta2 scintillation counting method. In short, it runs like this:
as §2

The target in assay [5] is Muscarinic acetylcholine receptor M2 and M4 (Homo sapiens) (UniProt P08173+P08172). Briefly: Selectivity ratio of Ki for human muscarinic M4 receptor expressed in CHO-K9 cells to Ki for human muscarinic M2 receptor expressed in CHO-K9 cells. The essentials: as §1
The target in assay [6] is Muscarinic acetylcholine receptors; M2 & M3 (Homo sapiens) (UniProt P20309+P08172). Description: Selectivity ratio of Ki for human muscarinic M3 receptor expressed in CHO-K9 cells to Ki for human muscarinic M2 receptor expressed in CHO-K9 cells. The essentials:
as §1

For assay [7], the target named is T3, Muscarinic acetylcholine receptor M2 (Homo sapiens, UniProt P08172).
T3 sequence (P08172 whole entry): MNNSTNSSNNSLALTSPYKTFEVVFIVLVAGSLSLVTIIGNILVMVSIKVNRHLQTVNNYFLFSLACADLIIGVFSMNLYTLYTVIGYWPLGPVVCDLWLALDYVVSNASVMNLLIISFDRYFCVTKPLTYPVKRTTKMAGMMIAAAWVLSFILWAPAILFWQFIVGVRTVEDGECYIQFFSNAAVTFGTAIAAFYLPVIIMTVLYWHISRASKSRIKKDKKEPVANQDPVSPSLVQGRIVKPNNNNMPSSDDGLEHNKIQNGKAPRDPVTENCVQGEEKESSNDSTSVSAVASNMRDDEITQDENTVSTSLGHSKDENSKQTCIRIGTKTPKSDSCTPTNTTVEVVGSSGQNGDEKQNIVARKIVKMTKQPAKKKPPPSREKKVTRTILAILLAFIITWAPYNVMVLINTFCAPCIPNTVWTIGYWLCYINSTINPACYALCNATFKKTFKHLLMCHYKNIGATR
Description: Displacement of [3H]-NMS from human muscarinic M2 receptor expressed in CHO-K9 cells after 3 hrs by microbeta2 scintillation counting method. In short, it runs like this: as §2

The target of assay [8] is Muscarinic acetylcholine receptors; M1 & M2 (Homo sapiens) (UniProt P11229+P08172). Description: Selectivity ratio of Ki for human muscarinic M1 receptor expressed in CHO-K9 cells to Ki for human muscarinic M2 receptor expressed in CHO-K9 cells. In short, it runs like this: as §1
Assay [9] deals with T4, Muscarinic acetylcholine receptor M4 (Homo sapiens, UniProt P08173).
T4 sequence (P08173 whole entry): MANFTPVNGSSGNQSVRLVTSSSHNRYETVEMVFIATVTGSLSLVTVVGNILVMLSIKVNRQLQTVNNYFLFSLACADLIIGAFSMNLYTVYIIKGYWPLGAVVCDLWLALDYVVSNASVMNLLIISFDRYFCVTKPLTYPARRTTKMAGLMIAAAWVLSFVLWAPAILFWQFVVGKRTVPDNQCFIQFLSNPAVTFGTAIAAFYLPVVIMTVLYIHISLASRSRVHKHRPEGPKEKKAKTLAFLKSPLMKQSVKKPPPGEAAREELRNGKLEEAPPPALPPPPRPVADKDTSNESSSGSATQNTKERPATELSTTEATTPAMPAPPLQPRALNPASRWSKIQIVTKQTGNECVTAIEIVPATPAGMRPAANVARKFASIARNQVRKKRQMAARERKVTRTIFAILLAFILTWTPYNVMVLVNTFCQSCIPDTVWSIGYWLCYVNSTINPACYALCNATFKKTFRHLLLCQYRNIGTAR
Briefly: Displacement of [3H]-NMS from human muscarinic M4 receptor expressed in CHO-K9 cells after 3 hrs by microbeta2 scintillation counting method. In short, it runs like this:
as §2

Sequence of Muscarinic acetylcholine receptors; M2 & M3 (Homo sapiens) (P20309 whole entry, looked up, one chain of several): as the sequence (P20309 whole entry) above

Take `CC(=O)N[C@@H](Cc1c[nH]c2ccccc12)C(=O)N[C@@H](C)C(=O)N[C@@H](Cc1ccc(O)cc1)C(=O)NCCCCC1CCN(CC(=O)N2c3ccccc3NC(=O)c3ccccc32)CC1`: the Ratio Ki in [1] stood at 6.2; in [5] it was 1.9; in [6], 56; in assay [8], 4.7. The Ki – broadly, the dissociation constant of the complex between target and ligand, obtained from inhibition or displacement – in [2] is 93.3 nM; in assay [3], 1150 nM; in assay [4], 120 nM; in [7] it was 20 nM; in assay [9], 37.2 nM.
As for `CC(=O)N[C@@H](CCCCN)C(=O)N[C@@H](C)C(=O)N[C@@H](Cc1ccc(O)cc1)C(=O)NCCCCC1CCN(CC(=O)N2c3ccccc3NC(=O)c3ccccc32)CC1`, the Ratio Ki was 53 in assay [1], 5.8 in assay [5], 160 in [6] and 14 in [8]. For the same compound, the inhibition constant (Ki) in [2] was 58.9 nM; in [3], 661 nM; in assay [4] it was 224 nM; in assay [7] it was 4.27 nM; in assay [9], 23.4 nM.
For `CC(=O)N[C@@H](CCCCN)C(=O)N[C@@H](CCCNC(=N)N)C(=O)NCCN1CCN(CCCCC2CCN(CC(=O)N3c4ccccc4NC(=O)c4ccccc43)CC2)CC1`, the Ratio Ki turned out to be 1900 in assay [1], 37 in assay [5], 800 in assay [6] and 20 in [8]. Besides, the Ki in assay [2] was 1.23 nM; in assay [3] it was 49 nM; in assay [4] it was 112 nM; in assay [7] it was 0.0631 nM; in assay [9], 2.04 nM.
As to `CC(=O)N[C@@H](CCCCN)C(=O)N[C@@H](CCCNC(=N)N)C(=O)NCC(=O)NCCCCC1CCN(CC(=O)N2c3ccccc3NC(=O)c3ccccc32)CC1`, the Ratio Ki in assay [1] is 49; in assay [5] it was 6.9; in assay [6] it was 180; in assay [8], 8.2. The Ki in assay [2] was 32.4 nM; in assay [3], 646 nM; in assay [4], 200 nM; in assay [7], 4.17 nM; in [9] it was 27.5 nM.
Consider `CC(=O)N[C@@H](Cc1c[nH]c2ccccc12)C(=O)N[C@@H](C)C(=O)N[C@@H](Cc1ccc(O)cc1)C(=O)NCCN1CCN(CCCCC2CCN(CC(=O)N3c4ccccc4NC(=O)c4ccccc43)CC2)CC1`, for which the Ratio Ki in [1] turned out to be 390; in [5] it was 19; in assay [6], 410; in assay [8] it was 27. Moreover, the Ki in assay [2] was 2.29 nM; in [3], 35.5 nM; in [4] it was 30.9 nM; in assay [7], 0.0794 nM; in assay [9] it was 1.62 nM.
In the case of `CC(=O)N[C@@H](Cc1ccc(O)cc1)C(=O)N[C@@H](C)C(=O)N[C@@H](CCCCN)C(=O)NCCCCC1CCN(CC(=O)N2c3ccccc3NC(=O)c3ccccc32)CC1`, the Ratio Ki in assay [1] was found to be 23; in [5] it was 5.9; in [6] it was 550; in [8], 19. The Ki in assay [2] was 178 nM; in assay [3] it was 5010 nM; in [4], 209 nM; in assay [7], 9.33 nM; in [9] it was 57.5 nM.
In the case of `CN1CC=C(c2nsnc2OCCCN2CCN(CCCCC3CCN(CC(=O)N4c5ccccc5NC(=O)c5ccccc54)CC3)CC2)CC1`, the Ratio Ki is 230 in [1], 35 in [5], 180 in assay [6] and 20 in assay [8]. Besides, the inhibitory constant (Ki) in assay [2] is 1.45 nM; in assay [3], 13.2 nM; in [4], 33.9 nM; in assay [7], 0.0794 nM; in assay [9], 2.57 nM.
On to `CC(=O)N[C@@H](CCCCN)C(=O)N[C@@H](C)C(=O)N[C@@H](CCCNC(=N)N)C(=O)NCCCCC1CCN(CC(=O)N2c3ccccc3NC(=O)c3ccccc32)CC1`, for which the Ratio Ki in assay [1] is 56; in assay [5], 12; in [6], 350; in assay [8], 15. Besides, the inhibition constant (Ki) in assay [2] was 115 nM; in assay [3], 2690 nM; in assay [4], 427 nM; in assay [7] it was 7.76 nM; in assay [9], 89.1 nM.
